Screening data: PubChem BioAssay, several laboratories
The list is not random: actives were taken first. Their share in the collection is about 1.7%.
TPT1 inh = blocks Candida albicans tRNA 2'-phosphotransferase; recombinant caTPT1, FP RNA substrate dephosphorylation; inhibition, % at 5 µM; 300,000 compounds, 0.81% hits;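 active = inhibition above the mean of all tested compounds plus 3 SD, set per screening campaign, cut at about 24% in these data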
CSN inh = inhibitors of human CSN-mediated cullin deneddylation | Q92905 | Purified CSN, SCF-Nedd8-OG deneddylation, fluorescence polarization | inhibition, % at 12.5 µM | 360,000 compounds, 0.38% hits;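 active = pattern-corrected inhibition above about 35%, with an unprinted fluorescence ratio check between 0.5 and 1.5, limit read from the data, passing the limit was not always enough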
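Detection – fluorescence polarization · System – HEK293T-derived human Csn5 enzyme · Controls – substrate-only high control, full reaction low control · Timing – 90 min, room temperature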
Rpn11 block = inhibitors of human proteasome Rpn11; inhibition, % at 20 µM; AID 588493; O00487; 360,000 compounds, 0.59% hits; human 26S proteasome, Ub4-pepOG fluorescence polarization; 20S core pre-blocked with epoxomicin;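 active = inhibition at 20 µM, scaled to each plate's controls, above about 33%, limit read from the data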
IDE cell activ = IDE (human) activation, cell-based; P14735; HEK cells, FAbeta-B cleavage, fluorescence polarization; 0% vehicle, 100% cell-free pure enzyme wells; 340,000 compounds, 0.073% hits; activation, % at 5.96 µM;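 active = activation above the mean of all tested compounds plus 3 SD, set per screening campaign, cut at about 17% in these data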
IDE inh = cellular human IDE inhibition | P14735 | HEK cells, FAbetaB cleavage, fluorescence polarization | inhibition, % at 5.59 µM | 320,000 compounds, 0.41% hits;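 active = percent inhibition above the average of all tested compounds plus 3 SD, set per screening campaign, cut at about 16% in these data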;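 also: IDE supplied by intact live HEK cells; FP after avidin binding of uncleaved biotin substrate so inhibition keeps polarization high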
HNF4A DNA FP = change in binding of human HNF4 alpha to DNA; P41235; HNF4a-FITC DNA binding, fluorescence polarization, 1 h; activity change, % at 10 µM; 360,000 compounds, 0.3% hits; AID 1224865; in the data active = activity change above about 30%, passing the limit was not always enough
Rpn11 inh conf = confirmation of human proteasome Rpn11 inhibitors | inhibition, % at 20 µM | shares compounds with Rpn11 block | 1,900 compounds, 29% hits | purified human 26S proteasome, Ub4-pepOG fluorescence polarization; proteasome pretreated with epoxomicin | AID 602318
MMP-2 inh = counter-screen for RPN11 inhibitors: inhibition of human MMP-2 | inhibition, % at 20 µM | shares compounds with Rpn11 block | 1,900 compounds, 4% hits | AID 602330 | recombinant MMP-2, FRET peptide cleavage fluorescence;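 also: human MMP-2 activated beforehand with APMA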
Thrombin FP = counter-screen for RPN11 inhibitors: inhibition of bovine thrombin | shares compounds with Rpn11 block | inhibition, % at 20 µM | bovine thrombin cleavage of Ub4-pepOG, fluorescence polarization | 1,900 compounds, 13% hits;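 active = mean inhibition at least 40% at 20 µM, or signal 3 deviations below plate average, so some actives read negative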
Target sequence (P00735 whole entry, looked up): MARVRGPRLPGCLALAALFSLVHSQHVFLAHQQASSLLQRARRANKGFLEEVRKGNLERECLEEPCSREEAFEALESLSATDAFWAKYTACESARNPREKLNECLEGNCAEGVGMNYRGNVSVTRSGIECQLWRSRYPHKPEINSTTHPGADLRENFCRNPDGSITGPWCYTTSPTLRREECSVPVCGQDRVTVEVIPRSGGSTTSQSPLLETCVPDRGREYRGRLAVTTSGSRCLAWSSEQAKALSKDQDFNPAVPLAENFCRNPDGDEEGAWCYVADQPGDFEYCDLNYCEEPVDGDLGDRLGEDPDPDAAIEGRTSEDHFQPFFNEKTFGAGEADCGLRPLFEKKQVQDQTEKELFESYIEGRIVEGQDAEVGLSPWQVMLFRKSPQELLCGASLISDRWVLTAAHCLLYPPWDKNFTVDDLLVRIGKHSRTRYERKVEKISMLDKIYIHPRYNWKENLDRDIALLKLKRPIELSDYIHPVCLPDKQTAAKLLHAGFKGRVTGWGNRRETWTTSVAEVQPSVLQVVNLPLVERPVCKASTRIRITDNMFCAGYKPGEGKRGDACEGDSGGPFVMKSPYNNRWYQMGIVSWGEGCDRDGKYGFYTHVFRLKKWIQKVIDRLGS
A number is an active result; . = inactive; / = no result given; + = active, no number; ! = not confirmed by another sample. Rule as the data show it, unless noted: active = inhibition above about 40%; inactive = the rest.

SMILES	TPT1 inh	CSN inh	Rpn11 block	IDE cell activ	IDE inh	HNF4A DNA FP	Rpn11 inh conf	MMP-2 inh	Thrombin FP
COc1ccc2nc(N3CCCC(C(=O)NCCCN4C(C)CCCC4C)C3)sc2c1 (stereo not given)	.	.	.	.	.	.	/	/	/
COc1cc(NC(=O)CCc2nc(-c3cccs3)no2)cc(OC)c1OC	.	.	.	.	.	.	/	/	/
CCN(CC)c1ccc(/C=C2\C(=O)N(c3nnc(C)c(=O)[nH]3)N=C2C)cc1	43	.	44	.	.	.	49	.	.
CCC(C)Sc1ccc(-c2nc3cc(C)ccn3c2NC2CCCCC2)cc1 (stereo not given)	/	.	115.1	.	.	44.6!	.	.	.
CCNc1sc(C(=O)OCC)c(N)c1C#N	.	.	.	.	.	.	/	/	/
CCc1ccc(N2C(=O)Cc3c2nc(N)c(C#N)c3N)cc1	.	.	.	.	.	.	/	/	/
CCC[C@H]1NC(=O)[C@H](C)N(C)C(=O)C(C)(C)C(=O)C(C)NC(=O)[C@H](Cc2ccc(OC)cc2)N(C)C(=O)[C@H](C(C)C)N(C)C(=O)CNC(=O)[C@H](CC(C)C)N(C)C(=O)CNC(=O)[C@H]([C@@H](C)CC)OC(=O)[C@H]1C (stereo not given in full)	/	/	/	/	.	/	/	/	/
Cc1cc(C)c(S(=O)(=O)N2CCCCC2CCNC(=O)C(=O)NCc2cccnc2)c(C)c1 (stereo not given)	.	.	.	.	.	.	/	/	/
Cc1ccn2c(NC3CCCCC3)c(-c3cccc(-c4cccc(Cl)c4)c3)nc2c1	.	.	43.6	.	.	.	.	.	.
Cc1ccnc2c1ccc1c(C)ccnc12	/	.	46	.	.	.	.	.	.
Clc1cc(Cl)c2nc(N3CCCCC3)sc2c1	.	.	.	.	.	.	/	/	/
COC(=O)[C@@]1(Cc2ccc(F)cc2)[C@H]2c3cc(C(=O)N4CCCC4)n(Cc4ccc(C)o4)c3C[C@H]2CN1C(=O)c1ccccc1	/	.	/	/	/	.	/	/	/
C=CCN(Cc1ccc(Cl)s1)C(=O)c1ccc(F)c(S(=O)(=O)N2CCOCC2)c1	/	.	.	.	.	.	/	/	/
CC/C(C)=C1/NC(=O)NC1=O	/	.	.	.	/	.	/	/	/
O=C(Nc1ccc(N2CCCC2)cc1)c1cc(Cl)ccc1Cl	.	.	77	.	.	.	.	.	.
COc1ccc2c(c1)Cc1sc(NC(=O)c3ccco3)nc1-2	.	.	152	.	.	.	.	.	.
C[C@@H](NC(=O)c1ncn2c1c(=O)[nH]c1ccc(Br)cc12)c1ccccc1	/	.	+	/	/	.	.	.	.
O=C1CS(=O)(=O)N(Cc2ccc(F)cc2)c2ccccc21	/	.	66	.	/	.	.	.	.
CCCNC(=O)c1cc(Cl)c(NC(=O)C2=CSCCO2)cc1OC	.	.	.	.	.	.	/	/	/
CCN1CCN(Cc2ccc(NC(=O)c3ccc(C)c(NC(=O)c4csc(-c5ccncc5)n4)c3)cc2C(F)(F)F)CC1	.	.	55	.	.	.	.	.	.
CC1(C)Cc2c(C#N)c(NCCCO)nc(-c3ccccc3)c2CO1	.	.	68	.	.	28	.	.	.
COC(=O)c1ccc(NC(=O)c2cn(-c3ccccc3)nc2-c2ccncc2)cc1	.	.	54	.	.	.	.	.	.
NS(=O)(=O)c1ccc(CNC(=O)c2cccnc2Cl)cc1	.	.	.	.	.	.	/	/	/
COc1cccc(OC)c1C(=O)NC(=S)Nc1ccc2c(c1)Cc1ccccc1-2	.	.	+	.	.	.	.	.	.
N#C/C(=C\c1ccc(O)c([N+](=O)[O-])c1)c1nc2ccccc2s1	/	.	45	.	/	.	42	72	.
Cc1ccc(-c2csc(NC(=O)c3cccc(C)c3)c2C(=O)O)cc1	.	.	.	.	.	.	/	/	/
Cc1ccc(/C=C(\C#N)C(=O)NC(C)C)o1	.	.	.	.	.	.	/	/	/
